Laboratory results taken from ChEMBL document CHEMBL4145534, “Computer-aided insights into receptor-ligand interaction for novel 5-arylhydantoin derivatives as serotonin 5-HT7 receptor agents with antidepressant activity” (Eur J Med Chem, 2018).
pKi: −log10 of the molar value.

Legend:
D(2) dopamine receptor = D(2) dopamine receptor (Homo sapiens, UniProt P14416); assay: Displacement of [3H]-raclopride from human D2L receptor expressed in HEK293 cell membranes after 1 hr by Microbeta scintillation counting method
[1] = target: T1, 5-hydroxytryptamine receptor 1A (Homo sapiens, UniProt P08908); assay: Displacement of [3H]-8-OH-DPAT from human 5HT1AR expressed in HEK293 cell membranes after 1 hr by Microbeta scintillation counting method
T1 sequence (P08908 whole entry): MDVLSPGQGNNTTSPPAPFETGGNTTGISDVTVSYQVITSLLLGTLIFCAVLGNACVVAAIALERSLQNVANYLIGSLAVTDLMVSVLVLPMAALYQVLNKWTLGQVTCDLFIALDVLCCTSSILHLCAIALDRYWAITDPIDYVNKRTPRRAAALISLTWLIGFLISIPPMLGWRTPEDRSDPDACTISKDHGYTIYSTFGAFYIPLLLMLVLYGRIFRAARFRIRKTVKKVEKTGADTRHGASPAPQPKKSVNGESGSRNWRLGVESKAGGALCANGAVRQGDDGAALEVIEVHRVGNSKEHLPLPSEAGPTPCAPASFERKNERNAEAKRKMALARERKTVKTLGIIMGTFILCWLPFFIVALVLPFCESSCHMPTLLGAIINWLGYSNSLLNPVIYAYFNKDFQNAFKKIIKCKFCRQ

[2] = target: 5-hydroxytryptamine receptor 7 (Homo sapiens, UniProt P34969); assay: Displacement of [3H]-5-CT from human 5HT7BR expressed in HEK293 cell membranes after 1 hr by Microbeta scintillation counting method
[3] = target: T2, Adrenergic receptor alpha-1 (Rattus norvegicus, UniProt P15823+P23944+P43140); assay: Displacement of [3H]-prazosin from alpha1-adrenergic receptor in rat brain cortex after 30 mins by Microbeta scintillation counting method
T2 sequence (P15823 whole entry): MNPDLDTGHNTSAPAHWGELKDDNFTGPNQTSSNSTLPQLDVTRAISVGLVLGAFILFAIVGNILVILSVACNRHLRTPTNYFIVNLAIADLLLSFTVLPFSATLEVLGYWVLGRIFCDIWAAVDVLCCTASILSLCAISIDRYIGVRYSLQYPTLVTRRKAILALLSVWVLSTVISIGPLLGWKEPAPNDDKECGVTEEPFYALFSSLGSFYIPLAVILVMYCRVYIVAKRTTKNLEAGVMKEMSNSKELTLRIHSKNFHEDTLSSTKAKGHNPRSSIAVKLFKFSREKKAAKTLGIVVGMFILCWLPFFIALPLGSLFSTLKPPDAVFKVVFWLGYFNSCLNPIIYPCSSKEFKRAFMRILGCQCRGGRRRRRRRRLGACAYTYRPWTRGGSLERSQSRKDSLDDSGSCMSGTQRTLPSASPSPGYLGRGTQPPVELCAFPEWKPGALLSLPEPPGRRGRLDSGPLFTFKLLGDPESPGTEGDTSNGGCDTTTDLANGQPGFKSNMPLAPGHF
T2 sequence (P23944 whole entry): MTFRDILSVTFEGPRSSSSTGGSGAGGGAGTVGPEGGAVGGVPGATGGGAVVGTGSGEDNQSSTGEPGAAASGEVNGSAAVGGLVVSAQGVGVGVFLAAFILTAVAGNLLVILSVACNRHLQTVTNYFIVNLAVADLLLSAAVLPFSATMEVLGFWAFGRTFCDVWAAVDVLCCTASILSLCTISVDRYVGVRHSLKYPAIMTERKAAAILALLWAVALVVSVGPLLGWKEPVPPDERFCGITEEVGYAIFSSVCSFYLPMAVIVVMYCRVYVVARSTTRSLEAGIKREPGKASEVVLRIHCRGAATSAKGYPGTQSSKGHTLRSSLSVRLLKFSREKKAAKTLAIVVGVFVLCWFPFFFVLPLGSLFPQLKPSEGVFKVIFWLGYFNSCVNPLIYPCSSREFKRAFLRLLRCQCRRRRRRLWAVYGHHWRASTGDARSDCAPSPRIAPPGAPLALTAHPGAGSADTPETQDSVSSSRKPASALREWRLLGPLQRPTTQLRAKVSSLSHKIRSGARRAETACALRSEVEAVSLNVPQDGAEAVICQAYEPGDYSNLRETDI
T2 sequence (P43140 whole entry): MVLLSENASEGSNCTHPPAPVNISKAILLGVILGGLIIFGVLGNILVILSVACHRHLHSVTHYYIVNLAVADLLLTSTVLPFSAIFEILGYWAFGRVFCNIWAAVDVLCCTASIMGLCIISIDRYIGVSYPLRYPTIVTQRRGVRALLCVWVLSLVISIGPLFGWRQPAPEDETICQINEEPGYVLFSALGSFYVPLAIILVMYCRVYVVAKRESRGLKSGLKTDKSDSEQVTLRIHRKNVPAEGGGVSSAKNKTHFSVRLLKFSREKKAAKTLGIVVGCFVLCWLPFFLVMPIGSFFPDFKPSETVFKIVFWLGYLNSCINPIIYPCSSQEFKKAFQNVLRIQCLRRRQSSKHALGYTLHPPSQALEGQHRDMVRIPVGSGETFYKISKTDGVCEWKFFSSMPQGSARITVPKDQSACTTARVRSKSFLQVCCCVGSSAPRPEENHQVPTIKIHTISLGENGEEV

[4] = target: T3, Adrenergic receptor alpha-2 (Rattus norvegicus, UniProt P22086+P19328+P22909); assay: Displacement of [3H]-clonidine from alpha2-adrenergic receptor in rat brain cortex after 30 mins by Microbeta scintillation counting method
T3 sequence (P22086 whole entry): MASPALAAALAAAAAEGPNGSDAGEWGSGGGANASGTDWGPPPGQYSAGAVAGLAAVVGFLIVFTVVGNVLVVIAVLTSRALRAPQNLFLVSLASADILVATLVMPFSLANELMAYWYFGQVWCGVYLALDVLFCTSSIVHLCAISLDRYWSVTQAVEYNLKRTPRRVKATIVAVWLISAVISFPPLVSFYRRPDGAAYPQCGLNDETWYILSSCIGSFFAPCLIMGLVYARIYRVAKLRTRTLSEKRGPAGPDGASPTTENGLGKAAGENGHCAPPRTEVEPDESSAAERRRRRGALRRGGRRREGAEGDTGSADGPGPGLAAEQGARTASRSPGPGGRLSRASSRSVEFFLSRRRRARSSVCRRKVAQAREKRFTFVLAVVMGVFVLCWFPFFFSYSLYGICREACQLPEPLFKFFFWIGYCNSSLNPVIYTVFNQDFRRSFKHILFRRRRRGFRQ
T3 sequence (P19328 whole entry): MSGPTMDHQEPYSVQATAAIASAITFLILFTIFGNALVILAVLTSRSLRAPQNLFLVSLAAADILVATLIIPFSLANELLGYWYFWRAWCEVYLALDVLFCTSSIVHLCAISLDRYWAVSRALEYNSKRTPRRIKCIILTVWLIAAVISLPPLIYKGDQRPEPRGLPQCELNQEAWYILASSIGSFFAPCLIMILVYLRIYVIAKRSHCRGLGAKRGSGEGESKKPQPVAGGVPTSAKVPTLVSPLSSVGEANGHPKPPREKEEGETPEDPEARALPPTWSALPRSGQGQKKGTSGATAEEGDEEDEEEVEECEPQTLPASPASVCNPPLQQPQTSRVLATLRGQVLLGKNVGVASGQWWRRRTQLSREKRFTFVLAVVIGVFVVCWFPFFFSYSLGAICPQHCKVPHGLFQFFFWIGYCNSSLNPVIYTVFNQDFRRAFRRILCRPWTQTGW
T3 sequence (P22909 whole entry): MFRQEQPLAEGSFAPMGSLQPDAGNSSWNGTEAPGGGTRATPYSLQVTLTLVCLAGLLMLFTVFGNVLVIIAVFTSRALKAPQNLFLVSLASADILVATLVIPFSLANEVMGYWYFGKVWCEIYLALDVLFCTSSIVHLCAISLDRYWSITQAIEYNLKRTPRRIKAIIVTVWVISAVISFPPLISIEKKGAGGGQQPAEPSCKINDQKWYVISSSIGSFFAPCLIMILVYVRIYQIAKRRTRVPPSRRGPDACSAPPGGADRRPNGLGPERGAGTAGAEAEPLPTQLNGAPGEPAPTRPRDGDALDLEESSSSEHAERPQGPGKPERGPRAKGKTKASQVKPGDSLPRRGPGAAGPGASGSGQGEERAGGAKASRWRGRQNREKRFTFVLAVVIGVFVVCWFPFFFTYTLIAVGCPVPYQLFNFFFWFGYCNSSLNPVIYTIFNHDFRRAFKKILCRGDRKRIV

[5] = target: Beta-1 adrenergic receptor (Rattus norvegicus, UniProt P18090); assay: Displacement of [3H]-CGP-12177 from beta1-adrenergic receptor in rat brain cortex after 1 hr by Microbeta scintillation counting method
Mus musculus [6] = assay: Antidepressant like activity in Swiss albino mouse assessed as immobility time at 5 mg/kg, ip administered 60 mins prior to test and measured last 4 mins of 6 mins test by forced swimming test (reference value: 159.78 to 183.56 secs); assay type: functional
Mus musculus [7] = assay: Antidepressant like activity in Swiss albino mouse assessed as immobility time at 10 mg/kg, ip administered 60 mins prior to test and measured last 4 mins of 6 mins test by forced swimming test (reference value: 159.78 to 183.56 secs); assay type: functional
Mus musculus [8] = assay: Antidepressant like activity in Swiss albino mouse assessed as immobility time at 20 mg/kg, ip administered 60 mins prior to test and measured last 4 mins of 6 mins test by forced swimming test (reference value: 159.78 to 183.56 secs); assay type: functional
Mus musculus [9] = assay: Anxiolytic-like activity in Swiss albino mouse assessed as number of punished crossings at 10 mg/kg, ip administered 60 mins prior to test and measured post 3 secs of electric shock by four-plate test (reference value: 3.8 to 4 /min); assay type: functional
Mus musculus [10] = assay: Anxiolytic-like activity in Swiss albino mouse assessed as number of punished crossings at 20 mg/kg, ip administered 60 mins prior to test and measured post 3 secs of electric shock by four-plate test (reference value: 3.8 to 4 /min); assay type: functional
Mus musculus [11] = assay: Anxiolytic-like activity in Swiss albino mouse assessed as number of punished crossings at 40 mg/kg, ip administered 60 mins prior to test and measured post 3 secs of electric shock by four-plate test (reference value: 3.8 to 4 /min); assay type: functional
Mus musculus [12] = assay: Antidepressant like activity in Swiss albino mouse assessed as decrease in immobility time at 20 mg/kg, ip administered 60 mins prior to test and measured last 4 mins of 6 mins test by forced swimming test relative to control; assay type: functional; set-up: scale not given: the % may be the effect or the level left
Mus musculus [13] = assay: Effect on spontaneous locomotor activity in Swiss albino mouse at 20 mg/kg, ip administered 60 mins prior to test and measured for 3 to 6 mins; assay type: ADME, organism-based; details: in vivo
Procedure, shortened: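 Male Swiss Albino mice given compound or vehicle (1% Tween 80, 10 ml/kg) i.p. 60 min before test. Each mouse placed alone in a cage for 30 min habituation. Ambulation (photobeam channel crossings) then recorded over a 3–6 min session. Means ± SEM.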

Homo sapiens = organism: Homo sapiens; assay: Selectivity ratio of Ki for human D2L receptor expressed in HEK293 cell membranes to Ki for human 5HT7BR expressed in HEK293 cell membranes; assay type: cell-based
Procedure, shortened: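 Membranes from HEK293 cells stably expressing human 5-HT1A, 5-HT7b or D2L receptors. Buffers all 50 mM Tris HCl with 4 mM MgCl2 and 0.1% ascorbate. 5-HT1A: 0.1 mM EDTA, 10 µM pargyline, 2.5 nM [3H]-8-OH-DPAT, room temperature. 5-HT7b: 10 µM pargyline, 0.8 nM [3H]-5-CT, 37°C. D2L: EDTA, NaCl, KCl, CaCl2, 2.5 nM [3H]-raclopride, 37°C. Incubation 1 h; nonspecific binding 10 µM 5-HT (haloperidol for D2L). Seven concentrations (10^-10–10^-4 M) in triplicate; filtration; Ki by Cheng-Prusoff; at least two experiments.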

5-hydroxytryptamine receptor 7, sequence (P34969 whole entry): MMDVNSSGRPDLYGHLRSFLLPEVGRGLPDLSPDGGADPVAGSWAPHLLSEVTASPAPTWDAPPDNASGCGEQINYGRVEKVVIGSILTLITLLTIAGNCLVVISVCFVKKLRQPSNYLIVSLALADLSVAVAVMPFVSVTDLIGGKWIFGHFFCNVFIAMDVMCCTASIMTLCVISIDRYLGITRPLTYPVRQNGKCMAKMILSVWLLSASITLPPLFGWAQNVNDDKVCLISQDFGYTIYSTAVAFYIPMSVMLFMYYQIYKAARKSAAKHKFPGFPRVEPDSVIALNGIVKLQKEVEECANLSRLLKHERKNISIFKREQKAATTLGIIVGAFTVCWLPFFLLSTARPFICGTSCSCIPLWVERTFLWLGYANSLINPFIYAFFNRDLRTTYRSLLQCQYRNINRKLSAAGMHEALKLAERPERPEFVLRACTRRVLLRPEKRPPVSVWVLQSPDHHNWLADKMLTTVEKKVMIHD
D(2) dopamine receptor, sequence (P14416 whole entry): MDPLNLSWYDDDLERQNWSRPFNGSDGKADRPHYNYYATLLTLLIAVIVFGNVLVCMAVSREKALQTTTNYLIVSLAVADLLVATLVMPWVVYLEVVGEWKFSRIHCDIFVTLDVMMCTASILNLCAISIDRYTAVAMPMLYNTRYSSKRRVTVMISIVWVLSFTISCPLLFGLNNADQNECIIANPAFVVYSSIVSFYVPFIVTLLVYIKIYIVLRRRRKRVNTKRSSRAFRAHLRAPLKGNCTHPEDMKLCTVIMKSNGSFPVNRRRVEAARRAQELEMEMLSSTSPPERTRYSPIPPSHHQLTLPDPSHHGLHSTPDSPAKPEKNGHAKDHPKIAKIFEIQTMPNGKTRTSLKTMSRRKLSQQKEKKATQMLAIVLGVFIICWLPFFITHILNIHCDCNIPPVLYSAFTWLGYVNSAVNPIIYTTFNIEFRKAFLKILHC
Beta-1 adrenergic receptor, sequence (P18090 whole entry): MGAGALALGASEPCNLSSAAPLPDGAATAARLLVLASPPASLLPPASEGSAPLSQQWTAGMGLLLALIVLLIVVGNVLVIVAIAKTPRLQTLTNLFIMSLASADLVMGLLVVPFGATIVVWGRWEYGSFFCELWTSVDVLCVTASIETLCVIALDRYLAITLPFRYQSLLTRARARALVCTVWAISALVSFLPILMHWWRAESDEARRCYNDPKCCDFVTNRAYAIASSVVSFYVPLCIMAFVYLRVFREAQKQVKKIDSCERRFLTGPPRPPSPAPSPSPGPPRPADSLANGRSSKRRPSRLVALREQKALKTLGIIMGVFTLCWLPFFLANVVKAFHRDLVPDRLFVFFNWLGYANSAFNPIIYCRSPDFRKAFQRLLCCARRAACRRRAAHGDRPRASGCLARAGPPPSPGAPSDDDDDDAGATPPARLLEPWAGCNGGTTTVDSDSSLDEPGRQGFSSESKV

Row | SMILES | pKi (D(2) dopamine receptor) | pKi [1] | pKi [2] | Ki [3] | Ki [4] | pKi [5] | Time (Mus musculus [6]) | Time (Mus musculus [7]) | Time (Mus musculus [8]) | Activity (Mus musculus [9]) | Activity (Mus musculus [10]) | Activity (Mus musculus [11]) | Activity (Mus musculus [12]) | Activity (Mus musculus [13]) | Ratio Ki (Homo sapiens)
1 | N#Cc1ccccc1N1CCN(CC(O)CN2C(=O)NC(c3ccccc3)(c3ccccc3)C2=O)CC1 (racemic) | 6.27 | 6.47 | 5.92 |  |  |  |  |  |  |  |  |  |  |  | 
2 | CCOc1ccccc1N1CCN(CC(O)CN2C(=O)NC(C)(c3ccccc3)C2=O)CC1.Cl (racemic) | 6.52 | 6.72 | 8.22 | 0.5 µM | > 5 µM | < 5.00 |  |  |  |  |  |  |  |  | 
3 | CC1(c2ccccc2)NC(=O)N(CC(O)CN2CCN(c3ccccc3C#N)CC2)C1=O.Cl (racemic) | 5.77 | 6.23 | 7.92 | 0.278 µM |  | < 5.00 | 141.22 s | 134.57 s | 34.44 s | 3.3 min⁻¹ | 4.9 min⁻¹ | 5.2 min⁻¹ | 80% | Non-Toxic | 140 to 190
4 | CC1(c2ccc(Cl)cc2)NC(=O)N(CC(O)CN2CCN(C(c3ccccc3)c3ccccc3)CC2)C1=O.Cl (racemic) | 6.22 | 7.00 | 8.10 | 0.53 µM | > 10 µM |  |  |  |  |  |  |  |  |  | 
